ChEMBL document CHEMBL3272168, “Benzodipyran derivatives with antiallergic activity” (1976)

Each molecule was assayed on Rattus norvegicus (assay: Antiallergic activity in iv dosed sensitized Sprague-Dawley rat assessed as inhibition of passive cutaneous anaphylaxis). Details: read-out: ID50 (the source's name).
Format: functional
Procedure, shortened: (§1)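 Female Sprague-Dawley rats (80–100 g, groups of five) got 0.1 ml intradermal flank injections of rat anti-N. braziliensis reaginic serum, diluted 1 in 8 to 1 in 32. After 24 h they were challenged iv with worm antigen (25 mg/kg protein) plus Evans blue (25 mg/kg). Compound in saline was given iv with the challenge. Rats were killed at 30 min and dye spots graded 0–4. % inhibition = 100 − 100 × treated/control mean score. ID50 was interpolated from a log-dose plot.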

Compared with `COc1cc2oc(C(=O)[O-])cc(=O)c2c2oc(C(=O)[O-])cc(=O)c12.[Na+].[Na+]`, `CCOc1cc2oc(C(=O)[O-])cc(=O)c2c2oc(C(=O)[O-])cc(=O)c12.[Na+].[Na+]` is 1.9-fold lower in ED50: 0.73 mg/kg for the first, 0.38 mg/kg for the second.

Compared with `O=C([O-])c1cc(=O)c2c(cc(O)c3c(=O)cc(C(=O)[O-])oc32)o1.[Na+].[Na+]`, `C=CCOc1cc2oc(C(=O)[O-])cc(=O)c2c2oc(C(=O)[O-])cc(=O)c12.[Na+].[Na+]` is 8.1-fold lower in ED50: 5 mg/kg for the first, 0.62 mg/kg for the second.

Going from `CCc1cc2c(=O)cc(C(=O)[O-])oc2c2c(=O)cc(C(=O)[O-])oc12.[Na+].[Na+]` to `O=C([O-])c1cc(=O)c2c(o1)c(Cl)cc1c(=O)cc(C(=O)[O-])oc12.[Na+].[Na+]`, the ED50 rises from 10 mg/kg to greater than 10 mg/kg.

First: O=C([O-])c1cc(=O)c2c(ccc3c(=O)cc(C(=O)[O-])oc32)o1.[Na+].[Na+]
Second: O=C([O-])c1cc(=O)c2cc3c(=O)cc(C(=O)[O-])oc3cc2o1.[Na+].[Na+]
The ED50 of the first is 42-fold higher: 7.6 mg/kg for the first, 0.18 mg/kg for the second.

`C=CCc1c(OC)c2c(=O)cc(C(=O)[O-])oc2c2c(=O)cc(C(=O)[O-])oc12.[Na+].[Na+]` and `CCCc1c(OC)c2c(=O)cc(C(=O)[O-])oc2c2c(=O)cc(C(=O)[O-])oc12.[Na+].[Na+]` are within 1.5-fold of each other in ED50: 0.22 mg/kg for the first, 0.18 mg/kg for the second.

Compared with `CCc1c2oc(C(=O)[O-])cc(=O)c2c(C)c2c(=O)cc(C(=O)[O-])oc12.[Na+].[Na+]`, `CCCc1c2oc(C(=O)[O-])cc(=O)c2c(OC)c2c(=O)cc(C(=O)[O-])oc12.[Na+].[Na+]` is 3.3-fold higher in ED50: 0.03 mg/kg for the first, 0.1 mg/kg for the second.

Going from `Cc1c2oc(C(=O)[O-])cc(=O)c2cc2c(=O)cc(C(=O)[O-])oc12.[Na+].[Na+]` to `CCc1c2oc(C(=O)[O-])cc(=O)c2cc2c(=O)cc(C(=O)[O-])oc12.[Na+].[Na+]`, the ED50 falls from 0.25 mg/kg to 0.1 mg/kg (2.5-fold).

`CCCc1c2oc(C(=O)[O-])cc(=O)c2cc2c(=O)cc(C(=O)[O-])oc12.[Na+].[Na+]` and `CCCCc1c2oc(C(=O)[O-])cc(=O)c2cc2c(=O)cc(C(=O)[O-])oc12.[Na+].[Na+]` are the same in ED50: 0.05 mg/kg for the first, 0.05 mg/kg for the second.

First: O=C([O-])c1cc(=O)c2cc3c(=O)cc(C(=O)[O-])oc3c([N+](=O)[O-])c2o1.[Na+].[Na+]
Second: CCOCc1c2oc(C(=O)[O-])cc(=O)c2cc2c(=O)cc(C(=O)[O-])oc12.[Na+].[Na+]
The ED50 of the first is 4.8-fold higher: 1.6 mg/kg for the first, 0.33 mg/kg for the second.

First: COc1c2c(=O)cc(C(=O)[O-])oc2cc2oc(C(=O)[O-])cc(=O)c12.[Na+].[Na+]
Second: O=C([O-])c1cc(=O)c2cc3oc(C(=O)[O-])cc(=O)c3cc2o1.[Na+].[Na+]
The ED50 of the first is 2.1-fold lower: 0.32 mg/kg for the first, 0.68 mg/kg for the second.

First: O=C([O-])c1cc(=O)c2c(o1)c1c(c3c(=O)cc(C(=O)[O-])oc32)OCC1.[Na+].[Na+]
Second: Cc1cc(=O)oc2c1c1oc(C(=O)[O-])cc(=O)c1c1oc(C(=O)[O-])cc(=O)c21.[Na+].[Na+]
The ED50 of the first is 12-fold lower: 0.35 mg/kg for the first, 4.24 mg/kg for the second.

`O=C([O-])c1cc(=O)c2c(OCC(O)COc3cccc4oc(C(=O)[O-])cc(=O)c34)cccc2o1.[Na+].[Na+]` [CROMOLYN SODIUM] showed an ED50 of 1.2 mg/kg.

Each molecule was assayed on Rattus norvegicus (assay: Antiallergic activity in sensitized Sprague-Dawley rat assessed as inhibition of passive cutaneous anaphylaxis at 1 mg/kg, iv). Details: not given.
Format: functional
Procedure, shortened: as §1

`CCCc1c2oc(C(=O)[O-])cc(=O)c2c(OC)c2c(=O)cc(C(=O)[O-])oc12.[Na+].[Na+]` was tested, and the inhibition in vivo at 1 mg/kg was 100%.
